{
  "source": "ChEMBL document CHEMBL1153361",
  "about": "“Synthesis and in vitro characterization of radioiodinatable benzodiazepines selective for type 1 and type 2 cholecystokinin receptors” (J Med Chem, 2009)",
  "key": {"[1]": {"molecular_target": "T1, Gastrin/cholecystokinin type B receptor (Homo sapiens) (UniProt P32239)", "T1 sequence (whole entry)": "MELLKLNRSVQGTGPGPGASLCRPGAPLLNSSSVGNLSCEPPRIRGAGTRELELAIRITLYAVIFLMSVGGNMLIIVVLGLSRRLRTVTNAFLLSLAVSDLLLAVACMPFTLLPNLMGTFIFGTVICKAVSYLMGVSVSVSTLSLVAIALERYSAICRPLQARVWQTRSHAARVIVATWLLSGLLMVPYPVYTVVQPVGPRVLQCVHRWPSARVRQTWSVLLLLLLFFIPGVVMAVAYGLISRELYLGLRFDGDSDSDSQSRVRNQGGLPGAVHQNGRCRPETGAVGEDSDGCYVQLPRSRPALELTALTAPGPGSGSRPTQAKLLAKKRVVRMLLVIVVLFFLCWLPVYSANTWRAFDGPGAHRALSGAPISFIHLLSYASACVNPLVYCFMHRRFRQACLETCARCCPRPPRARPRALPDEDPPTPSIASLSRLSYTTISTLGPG", "assay": "Binding affinity to CCK2 receptor in human gastrointestinal stromal tumor in presence of (R)-1-(3-iodophenyl)-3-(1-methyl-2-oxo-5-phenyl-2,3-dihydro-1Hbenzo[e][1,4]diazepin-3-yl)urea", "conditions": "tested as the 125I-labelled form"}, "[2]": {"molecular_target": "T1, Gastrin/cholecystokinin type B receptor (Homo sapiens)", "assay": "Binding affinity to CCK2 receptor in human gastrointestinal stromal tumor in presence of CCK8", "conditions": "tested as the 125I-labelled form"}, "[3]": {"molecular_target": "T1, Gastrin/cholecystokinin type B receptor (Homo sapiens)", "assay": "Binding affinity to CCK2 receptor in human gastrointestinal stromal tumor in presence of CCK1 antagonist L364718", "conditions": "tested as the 125I-labelled form"}, "[4]": {"molecular_target": "T1, Gastrin/cholecystokinin type B receptor (Homo sapiens)", "assay": "(§1) Displacement of [125I](R)-1-(3-iodophenyl)-3-(1-methyl-2-oxo-5-phenyl-2,3-dihydro-1Hbenzo[e][1,4]diazepin-3-yl)urea from human CCK2 receptor expressed in CHO cells by gamma spectrometry", "format": "cell-based", "conditions": "tested as the 125I-labelled form", "summary_of_the_method": "(§2)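 Homologous competition in membranes (5–10 µg protein) from CHO cells expressing human receptor. 10 pM radioligand (about 20,000 cpm) plus cold ligand 0–1 µM in KRH with 0.2% BSA and 0.01% soybean trypsin inhibitor, 1 h at room temperature. Filtration, gamma counting. Ki fitted by LIGAND nonlinear least squares. Duplicate/triplicate, ≥3 independent experiments.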"}, "[5]": {"molecular_target": "T1, Gastrin/cholecystokinin type B receptor (Homo sapiens)", "assay": "Agonist activity at human CCK2 receptor expressed in CHO cells assessed as stimulation of intracellular calcium response", "format": "functional, cell-based", "summary_of_the_method": "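CHO cells stably expressing human receptor, detached non-enzymatically, loaded with 5 μM Fura-2 AM for 30 min at 37 °C in serum-free Ham's F12. About 2 million cells per measurement were stimulated with test ligand (10 pM to 10 μM) at 37 °C. Fluorescence was read with excitation at 340/380 nm and emission at 520 nm over 300 s. Three independent experiments.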"}, "[6]": {"molecular_target": "T1, Gastrin/cholecystokinin type B receptor (Homo sapiens)", "assay": "Antagonist activity at human CCK2 receptor expressed in CHO cells assessed as inhibition of CCK8-stimulated intracellular calcium response preincubated for 100 seconds before CCK8 challenge", "format": "functional, cell-based", "summary_of_the_method": "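Fura-2 AM-loaded (5 μM, 30 min, 37 °C) CHO cells stably expressing human receptor, about 2 million per measurement. Cells were pre-incubated 100 s with increasing ligand concentrations, then stimulated with CCK-8 (final 10^-9 M) at 37 °C. Ratiometric read-out with excitation at 340/380 nm and emission at 520 nm, collected over 300 s. Means of 3 independent experiments.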"}, "[7]": {"molecular_target": "T1, Gastrin/cholecystokinin type B receptor (Homo sapiens)", "assay": "Induction of receptor internalization in YFP-tagged human CCK2 receptor expressed in CHO cells at 100 nM after 90 mins", "format": "cell-based", "summary_of_the_method": "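CHO cells stably expressing YFP-tagged receptor, grown ≥48 h on coverslips, bound with 100 nM ligand at 4 °C for 90 min in PBS with 0.08 mM CaCl2 and 0.1 mM MgCl2. After washing, cells were warmed to 37 °C for varying times, fixed in 2% paraformaldehyde, and imaged by confocal microscopy for surface versus internal YFP (ex 488, em >505 nm).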"}, "[8]": {"molecular_target": "T1, Gastrin/cholecystokinin type B receptor (Homo sapiens)", "assay": "Displacement of [125I]CCK from CCK2 receptor in human medullary thyroid carcinoma assessed as binding density per mg of tissue by autoradiography", "conditions": "tested as the 125I-labelled form"}, "[9]": {"molecular_target": "T1, Gastrin/cholecystokinin type B receptor (Homo sapiens)", "assay": "Displacement of [125I]CCK from CCK2 receptor in human muscular layer of gall bladder assessed as binding density per mg of tissue by autoradiography", "format": "tissue-based", "conditions": "tested as the 125I-labelled form"}, "[10]": {"molecular_target": "T2, Gastrin/cholecystokinin type B receptor (Homo sapiens, UniProt P32239)", "T2 sequence (P32239 whole entry)": "T1 sequence (whole entry)", "assay": "Binding affinity to human CCK2 receptor expressed in CHO cell membrane by saturation binding assay", "format": "cell membranes", "summary_of_the_method": "(§3)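 Membranes (5–10 µg protein) from CHO cells stably expressing human CCK1 or CCK2 receptor, incubated with increasing radioligand in KRH pH 7.4 with 0.2% BSA and 0.01% soybean trypsin inhibitor, 1 h at room temperature. Nonspecific binding taken with 1 µM cold homolog. Filtration, gamma counting. Kd and Bmax fitted in LIGAND.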"}, "[11]": {"molecular_target": "T2, Gastrin/cholecystokinin type B receptor", "assay": "as §1", "format": "cell-based", "summary_of_the_method": "as §2"}, "[12]": {"molecular_target": "T3, Cholecystokinin receptor type A (Homo sapiens, UniProt P32238)", "T3 sequence (P32238 whole entry)": "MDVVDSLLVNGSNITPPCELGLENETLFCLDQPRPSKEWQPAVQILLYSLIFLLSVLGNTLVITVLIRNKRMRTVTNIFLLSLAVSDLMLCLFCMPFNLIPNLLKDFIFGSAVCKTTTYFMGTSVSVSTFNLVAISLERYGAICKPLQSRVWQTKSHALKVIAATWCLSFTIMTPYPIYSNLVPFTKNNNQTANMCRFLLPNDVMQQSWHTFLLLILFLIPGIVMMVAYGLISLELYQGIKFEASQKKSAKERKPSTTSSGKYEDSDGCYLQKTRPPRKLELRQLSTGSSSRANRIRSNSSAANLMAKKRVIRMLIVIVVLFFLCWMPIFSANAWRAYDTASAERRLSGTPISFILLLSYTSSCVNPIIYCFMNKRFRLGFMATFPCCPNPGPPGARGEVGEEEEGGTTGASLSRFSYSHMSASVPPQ", "assay": "biochemical"}, "[13]": {"molecular_target": "T3, Cholecystokinin receptor type A", "assay": "Binding affinity to human CCK1 receptor expressed in CHO cell membrane by saturation binding assay", "format": "cell membranes", "summary_of_the_method": "as §3"}},
  "note": "The source made the active and inactive calls. No cut-off for these calls is given here.",
  "data": [
    {"molecule": "CN1C(=O)[C@H](NC(=O)Nc2cccc(I)c2)N=C(c2ccccc2)c2ccccc21", "values": [
      {"measurement": "Activity", "setting": "[1]", "value": "inactive"},
      {"measurement": "Activity", "setting": "[2]", "value": "inactive"},
      {"measurement": "Activity", "setting": "[3]", "value": "inactive"},
      {"measurement": "Activity", "setting": "[4]", "value": "Dose-dependent effect"},
      {"measurement": "Activity", "setting": "[5]", "value": "inactive"},
      {"measurement": "Activity", "setting": "[6]", "value": "Dose-dependent effect"},
      {"measurement": "Activity", "setting": "[7]", "value": "Active"},
      {"measurement": "Activity (disintegrations/minute)", "setting": "[8]", "value": 602},
      {"measurement": "Activity (disintegrations/minute)", "setting": "[9]", "value": 970}
    ]},
    {"molecule": "CN1C(=O)[C@H](NC(=O)Nc2cccc([125I])c2)N=C(c2ccccc2)c2ccccc21", "values": [
      {"measurement": "Kd", "setting": "[10]", "value": 2.95, "unit": "nM"},
      {"measurement": "Ki", "setting": "[11]", "value": 537, "unit": "nM"},
      {"measurement": "Ki", "setting": "[12]", "value": 3.72, "unit": "nM"}
    ]},
    {"molecule": "CN1C(=O)[C@@H](NC(=O)Nc2cccc([125I])c2)N=C(c2ccccc2)c2ccccc21", "values": [
      {"measurement": "Kd", "setting": "[13]", "value": 1.15, "unit": "nM"},
      {"measurement": "Ki", "setting": "[11]", "value": 1, "unit": "nM"},
      {"measurement": "Ki", "setting": "[12]", "value": 174, "unit": "nM"}
    ]},
    {"molecule": "CN1C(=O)[C@@H](NC(=O)Nc2cccc(I)c2)N=C(c2ccccc2)c2ccccc21", "values": [
      {"measurement": "Activity", "setting": "[4]", "value": "Dose-dependent effect"},
      {"measurement": "Activity", "setting": "[5]", "value": "inactive"},
      {"measurement": "Activity", "setting": "[6]", "value": "Dose-dependent effect"}
    ]}
  ]
}
